# What was measured:
# [1] = system: Human immunodeficiency virus 1; test: Antiviral activity against wild type HIV-1 3B infected in human MT4 cells; type: functional, organism-based; conditions: Human immunodeficiency virus 1, 3B
# Method in brief: (§1)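 MT4 cells infected with HIV-1 (III_B) or HIV-2 (ROD), run in parallel with stavudine as positive control; antiviral IC50 and cytotoxic CC50 determined, selectivity index derived.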
# [2] = Cytotoxicity against human MT4 cells; type: cell-based; method in brief: as §1
# [3] = Selectivity index, ratio of CC50 for human MT4 cells to IC50 for antiviral activity against HIV-1 IIIB infected in MT4 cells; type: toxicity, cell-based; conditions: read-out: Ratio CC50/IC50
# Method in brief: (§2)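 MT4 cells infected with HIV-1 IIIB or HIV-2 ROD and tested in parallel with stavudine (d4T) as positive control. Antiviral IC50 and cytotoxic CC50 were both determined in MT4 cells. Selectivity index is CC50/IC50.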
# [4] = Selectivity index, ratio of CC50 for human MT4 cells to IC50 for antiviral activity against HIV-2 ROD infected in human MT4 cells; type: toxicity, cell-based; conditions: read-out: Ratio CC50/IC50; method in brief: as §2
# [5] = system: Human immunodeficiency virus 1; test: Antiviral activity against wild type HIV-1 3B infected in wild type human C8166 cells; type: functional, organism-based; conditions: Human immunodeficiency virus 1, 3B
# [6] = system: Human immunodeficiency virus 1; test: Antiviral activity against HIV-1 […] infected in thymidine kinase deficient human C8166 cells; type: functional, organism-based, 3B
# physchem = conditions: phosphate buffered saline, pH 7.4
# [7] = system: Human immunodeficiency virus 2; test: Antiviral activity against HIV-2 ROD infected in human MT4 cells; conditions: Human immunodeficiency virus 2, ISOLATE ROD
# [8] = system: Human immunodeficiency virus 1; test: Potency index, ratio of stavudine IC50 to test compound IC50 for antiviral activity against HIV-1 3B infected in human MT4 cells; type: functional
# Method in brief: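 MT4 cells infected with HIV-1 (IIIB) or HIV-2 (ROD). Test compounds were assayed alongside stavudine as the positive control, and antiviral IC50 was determined for each. Cytotoxicity (CC50) and selectivity index were determined in the same screen.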
# [9] = system: Human immunodeficiency virus 1; test: Potency index, ratio of stavudine IC50 to test compound IC50 for antiviral activity against wild type HIV-1 3B infected in wild type human C8166 cells; type: functional
# [10] = Prodrug activation in acetone-d6 and Trizma buffer assessed as carboxypeptidase Y (unknown origin)-mediated (S)-2-((((2S,5R)-5-(5-methyl-2,4-dioxo-3,4-dihydropyrimidin-1(2H)-yl)-2,5-dihydrofuran-2-yl)methoxy)oxidophosphorylamino)propanoate metabolite formation at 5 mg incubated for 7 mins to 2 hrs by 31P NMR analysis; type: ADME, Homo sapiens
# Method in brief: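 Compound dissolved in acetone-d6 with Trizma buffer (pH 7.6), treated with carboxypeptidase Y; ³¹P NMR spectra recorded over time, blank spectrum at 25 °C, conversion of parent diastereoisomer peaks to the intermediate monitored by chemical shift changes.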
# [11] = Prodrug activation in acetone-d6 and Trizma buffer assessed as carboxypeptidase Y (unknown origin)-mediated 3-(pentafluoro-lambda6-sulfanyl)phenol metabolite formation at 5 mg incubated for 1.25 hrs by 19F NMR analysis; type: ADME, Homo sapiens
# [12] = system: Human immunodeficiency virus 2; test: Potency index, ratio of stavudine IC50 to test compound IC50 for antiviral activity against HIV-2 ROD infected in human MT4 cells
# [13] = Human immunodeficiency virus 1, 3B, C8166, read-out: IC50
Compound,IC50 [1],IC50 [5],IC50 [6],solubility kinetic at 2 h (physchem),IC50 [7],Drug metabolism [10],Drug metabolism [11],CC50 [2],selectivity ratio [3],selectivity ratio [4],"IC50 [6, 13]",Ratio IC50 [8],Ratio IC50 [9],Ratio IC50 [12]
COC(=O)[C@H](C)NP(=O)(OC[C@@H]1C=C[C@H](n2cc(C)c(=O)[nH]c2=O)O1)Oc1ccccc1 (stereo partly specified),210 nM,300 nM,,,270 nM,,,251 µM,1200,930,320 nM,,,
COC(=O)[C@H](C)NP(=O)(OC[C@@H]1C=C[C@H](n2cc(C)c(=O)[nH]c2=O)O1)Oc1ccc(C(F)(F)F)cc1 (stereo partly specified),37 nM,22 nM,,> 100 µM,47 nM,,,42.9 µM,1160,912,75 nM,,180,
COC(=O)C1=C(C)NC(C)=C(C(=O)OCCN(C)Cc2ccccc2)C1c1cccc([N+](=O)[O-])c1 (stereo unspecified) [NICARDIPINE],,,,10 to 30 µM,,,,,,,,,,

# More lines, main results first:
IC50 [1],IC50 [5],IC50 [6],solubility kinetic at 2 h (physchem),IC50 [7],Drug metabolism [10],Drug metabolism [11],Compound,CC50 [2],selectivity ratio [3],selectivity ratio [4],"IC50 [6, 13]",Ratio IC50 [8],Ratio IC50 [9],Ratio IC50 [12]
41 nM,39 nM,Not Active,> 100 µM,49 nM,,,COC(=O)[C@H](C)NP(=O)(OC[C@@H]1C=C[C@H](n2cc(C)c(=O)[nH]c2=O)O1)Oc1cccc(C(F)(F)F)c1 (stereo partly specified),66.1 µM,1610,1350,,,,
30 nM,54 nM,,> 100 µM,36 nM,Metabolite_Detected,Metabolite_Detected,COC(=O)[C@H](C)NP(=O)(OC[C@@H]1C=C[C@H](n2cc(C)c(=O)[nH]c2=O)O1)Oc1cccc(S(F)(F)(F)(F)F)c1 (stereo partly specified),52.6 µM,1750,1460,335 nM,>10,75,>10
400 nM,4060 nM,Not Active,> 100 µM,450 nM,,,Cc1cn([C@H]2C=C[C@@H](CO)O2)c(=O)[nH]c1=O [STAVUDINE],313 µM,782,695,,,,
